Three compounds from ChEMBL document CHEMBL2321736 (ACS Med Chem Lett, 2013) can be followed below.

Values after ≈ are worked out from the molar mass of the structure shown.

A short description of data set [1]: Thermodynamic solubility of the compound at pH 7.4. It counts as physicochemical. Conditions: buffer, read-out: Therm_solubility. Summed up: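 Thermodynamic solubility measured at pH 7.4.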
Data set [2] in a line: Plasma clearance in Sprague-Dawley rat at 0.5 mg/kg, iv. The format is ADME, organism-based. Set-up: dose 0.5 mg/kg, route intravenous. Summed up: (§1)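 Male Sprague−Dawley rats given 0.5 mg/kg iv in 60% NMP solution, n = 3. Brain/plasma value is the unbound brain to unbound plasma AUC ratio after this iv dose.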
The nature of data set [3]: Ratio of unbound drug level in brain to plasma in Sprague-Dawley rat at 0.5 mg/kg, iv. The format is ADME, organism-based. Set-up: dose 0.5 mg/kg, route intravenous. Conditions: read-out: K(p,uu,brain). A digest of the protocol:
as §1

A short description of data set [4]: Volume of distribution in Sprague-Dawley rat at 0.5 mg/kg, iv. It counts as ADME, organism-based. Also on record: dose 0.5 mg/kg, route intravenous. Conditions: in vivo. Summed up:
as §1

Data set [5] is described as follows: Plasma clearance in beagle dog at 0.5 mg/kg, iv and 1 mg/kg, po. It counts as ADME, organism-based, Canis lupus familiaris. A digest of the protocol:
(§2)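 Male Beagle dogs, n = 3. iv dose 0.5 mg/kg in 30% NMP solution; oral dose 1 mg/kg as aqueous suspension of 1% RC591 + 0.2% tween80.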

Data set [6] can be described thus: Oral bioavailability in beagle dog at 1 mg/kg. It counts as ADME, organism-based, Canis lupus familiaris. Conditions: in vivo. A digest of the protocol:
as §2

With `CNc1nc(Nc2cc(F)c(C(=O)N3CCOCC3)cc2OC)ncc1C(F)(F)F`, the solubility thermodynamic in data set [1] was below 0.9 µg/mL.
A word on the Vd: it is the apparent volume that relates the amount in the body to the concentration in plasma or blood. Read a high Vd as wide distribution into tissue. Consider `CNc1nc(Nc2cnn(CC(C)(C)O)c2C)ncc1C(F)(F)F`, for which the clearance in data set [2] is 35 mL/min/kg. For the same compound, the Kp uu in data set [3] was 0.26. Also, the Vd in data set [4] came to 0.88 L/kg.
What is called bioavailability is the share of a dose that reaches the circulation, judged against a reference dose that is usually intravenous. The low end stands for little systemic uptake, the high end for much systemic uptake. As to `CNc1nc(Nc2cnn(CC(C)(C)O)c2Cl)ncc1C(F)(F)F`, the clearance worked out at 22 mL/min/kg in data set [5] and 21 mL/min/kg in data set [2]. In addition, the bioavailability in data set [6] was 31%. Besides, the solubility thermodynamic in data set [1] was 20 µg/mL (≈ 54.8 µM). Also, the Kp uu in data set [3] turned out to be 0.37. The same compound displayed a volume of distribution (Vd) in data set [4] of 2.5 L/kg.
